NOD2 RIPK2 PPI: blocks binding of human NOD2 to RIPK2 | O43353 | AID 624267 | inhibition, % at 4.98 µM | CHO BLA complementation NOD2-RIPK2, CCF4 ratio | hit rate 0.38% among 360,000; in the data active = inhibition above about 21%
CHOP UPR activ: activators of apoptotic arm of unfolded protein response (CHOP); CHO-CHOP luciferase reporter, UPR activation, luminescence; percent of tunicamycin response over DMSO baseline; activation, % at 10 µM; hit rate 0.34% among 330,000; AID 449763;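 active = at 10 µM dose, activation of 40% or more, normalized to positive control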
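Test system: CHO-CHOP cells, stable luciferase reporter of PERK-eIF2a-CHOP signalling | Quantity: 500 CHO-CHOP cells per well | Buffer or medium: F12 plus 10% serum | Compound dosing: 10 µM single point, 0.5% DMSO | Schedule: 6 h compound treatment, 37 °C | Signal: Luciferase luminescence | Control set: Tunicamycin high control, DMSO low control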
TLR4-MyD88 BLA: inhibitors of human TLR4-MyD88 binding; O00206+Q99836; hit rate 0.18% among 200,000; AID 861; HeLa CL3-4 TLR4/MyD88 BLA complementation, FRET ratio; inhibition, % at 8.4 µM; in the data active = inhibition above about 25%
UPR XBP1 act: adaptive UPR (XBP1) activation. CHO-XBP1 luciferase reporter, IRE1-XBP1 UPR activation, luminescence; percent of tunicamycin response, DMSO as zero. hit rate 0.33% among 330,000. activation, % at 20 µM;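 active = versus positive control, 20 µM dose yields 30% or more activation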
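assay system = CHO-XBP1 luciferase reporter cells | amount = 1000 cells/well | buffer or medium = F12 plus 10% FBS | compound dosing = single point, 20 µM final compound, 1% DMSO | incubation = 16-18 h cell attachment at 37 °C, then 6 h compound exposure | detection = Steady-Glo luminescence read | controls = tunicamycin 10 µg/mL and vehicle-only wells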
TLR9-MyD88 block: TLR9-MyD88 interaction inhibition | Q9NR96+Q99836 | CHO BLA complementation TLR9-MyD88, CCF4 FRET ratio | inhibition, % at 4.98 µM | hit rate 0.21% among 340,000;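 active = inhibition above the mean over all tested compounds plus 3 SD, cut at about 21% in these data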
CHOP inhibitor: CHOP inhibition in unfolded protein response | CHO-K1 CHOP-promoter luciferase, tunicamycin-induced, 15-18 h | inhibition, % at 10 µM | hit rate 3.8% among 220,000 | AID 2732;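 active = compounds that reduced the stress-induced luciferase reporter signal by more than about 70% of percent inhibition, limit read from the data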
CHOP UPR conf: apoptotic UPR (CHOP) activation, confirmed; shares compounds with CHOP UPR activ; activation, % at 10 µM; CHO-CHOP cells, CHOP-luciferase reporter luminescence; percent of tunicamycin response, DMSO as zero; hit rate 64% among 1,000; in the data active = activation above about 33%
Hits are given with their value. Many of the other results were omitted from the sample, so hits are more common in it than they were.

How did Cc1ccc(S(=O)(=O)Nc2ccc3c(c2)C(=O)N([C@@H](C)CO)C[C@@H](C)[C@@H](CN(C)C(=O)NC(C)C)OCCCC[C@H](C)O3)cc1 do in these assays?
NOD2 RIPK2 PPI: inactive

What do the screens show for `O=C(C1CCC(Cn2c(=S)[nH]c3ccccc3c2=O)CC1)N1CCN(c2ccccc2)CC1` (configuration not stated)?
NOD2 RIPK2 PPI: inactive; CHOP UPR activ: inactive; TLR4-MyD88 BLA: inactive; UPR XBP1 act: inactive; TLR9-MyD88 block: inactive

How did CCC(C)Nc1nc(-c2ccccn2)nc2ccccc12 (configuration not stated) do in these assays?
NOD2 RIPK2 PPI: inactive; CHOP UPR activ: 47; UPR XBP1 act: inactive; TLR9-MyD88 block: inactive; CHOP UPR conf: inactive

How did COc1ccc(N=C2S/C(=C\c3ccc(N4CCOCC4)o3)C(=O)N2CCc2c[nH]c3ccccc23)cc1 do in these assays?
NOD2 RIPK2 PPI: 33; CHOP UPR activ: 139; TLR4-MyD88 BLA: inactive; UPR XBP1 act: inactive; TLR9-MyD88 block: inactive; CHOP inhibitor: inactive; CHOP UPR conf: 73

Results for COc1ccc(/C=C/C(=O)c2ccc(C(=O)/C=C/c3ccc(OC)c(OC)c3)cc2)cc1OC ?
NOD2 RIPK2 PPI: inactive; CHOP UPR activ: 84; UPR XBP1 act: inactive; TLR9-MyD88 block: inactive; CHOP UPR conf: 138

What do the screens show for `CCOC(=O)CSc1cccc2cccnc12`?
NOD2 RIPK2 PPI: inactive; CHOP UPR activ: 231; TLR4-MyD88 BLA: inactive; UPR XBP1 act: inactive; TLR9-MyD88 block: inactive; CHOP inhibitor: inactive; CHOP UPR conf: 202

Results for CC(=O)N(C1CC(C)C(C#N)(C#N)C1(C#N)C#N)N(C)C (configuration not stated) ?
NOD2 RIPK2 PPI: inactive; CHOP UPR activ: 72; TLR4-MyD88 BLA: inactive; UPR XBP1 act: inactive; TLR9-MyD88 block: inactive; CHOP inhibitor: 92; CHOP UPR conf: inactive

How did CCCCCCCCCn1c2c(c(=N)c3c1CCC3)CCC2 do in these assays?
NOD2 RIPK2 PPI: inactive; CHOP UPR activ: 57; TLR4-MyD88 BLA: inactive; UPR XBP1 act: inactive; TLR9-MyD88 block: inactive; CHOP UPR conf: 43

How did O=C(Nc1nc(-c2ccccn2)cs1)c1ccc(Br)s1 do in these assays?
NOD2 RIPK2 PPI: inactive; CHOP UPR activ: 60; TLR4-MyD88 BLA: inactive; UPR XBP1 act: inactive; TLR9-MyD88 block: inactive; CHOP inhibitor: inactive; CHOP UPR conf: 42

Results for Brc1ccccc1CN1CCN(Cc2c[nH]c3ccccc23)CC1 ?
CHOP UPR activ: 41; UPR XBP1 act: inactive; CHOP UPR conf: 153

What do the screens show for `Cc1cccc(CSc2cccc3cccnc23)c1`?
NOD2 RIPK2 PPI: inactive; CHOP UPR activ: 407; TLR4-MyD88 BLA: inactive; UPR XBP1 act: inactive; TLR9-MyD88 block: inactive; CHOP inhibitor: inactive; CHOP UPR conf: 254

How did COc1ccc(CNC(=O)CC[C@H]2O[C@@H](n3ccc(=O)[nH]c3=O)[C@H](O)[C@@H]2O)cc1 do in these assays?
NOD2 RIPK2 PPI: inactive

How did COc1ccc(C(=O)Nc2cc(C)nn2-c2cccc(F)c2)cc1 do in these assays?
NOD2 RIPK2 PPI: inactive; CHOP UPR activ: inactive; UPR XBP1 act: inactive; TLR9-MyD88 block: inactive

What do the screens show for `COCCN(CCOC)Cc1cc(=O)oc2cc(OC)ccc12`?
NOD2 RIPK2 PPI: inactive

Results for Cc1ccc(/C=C2\SC(=S)N(CCCC(=O)Nc3cc(C)on3)C2=O)cc1 ?
NOD2 RIPK2 PPI: inactive; CHOP UPR activ: inactive; UPR XBP1 act: inactive; TLR9-MyD88 block: inactive

Results for CC(C)(C)c1ccc(C(=O)NC(=O)COC(=O)c2ccco2)cc1 ?
NOD2 RIPK2 PPI: inactive; CHOP UPR activ: inactive; UPR XBP1 act: inactive; TLR9-MyD88 block: inactive

What do the screens show for `O=C1NC(Cc2ccccc2)c2nc3ccc(Cl)cc3c(=O)n2-c2ncccc21` (configuration not stated)?
NOD2 RIPK2 PPI: inactive; TLR9-MyD88 block: inactive

Results for N#Cc1c(N2CCCC(O)C2)nc(N)c2c(N)nc3c(c12)CC(=O)N3C12CC3CC(CC(C3)C1)C2 (configuration not stated) ?
NOD2 RIPK2 PPI: inactive; CHOP UPR activ: 46; TLR4-MyD88 BLA: inactive; UPR XBP1 act: inactive; TLR9-MyD88 block: inactive; CHOP inhibitor: inactive; CHOP UPR conf: inactive

What do the screens show for `Cc1noc2ncnc(Sc3ccc(Cl)cc3)c12`?
NOD2 RIPK2 PPI: inactive; CHOP UPR activ: 188; TLR4-MyD88 BLA: inactive; UPR XBP1 act: inactive; TLR9-MyD88 block: inactive; CHOP inhibitor: inactive; CHOP UPR conf: 118

What do the screens show for `O=c1c2ccccc2c(-c2cccc(C(F)(F)F)c2)nn1-c1ccccc1`?
NOD2 RIPK2 PPI: inactive; CHOP UPR activ: inactive; UPR XBP1 act: inactive; TLR9-MyD88 block: inactive; CHOP inhibitor: inactive

How did CCN1/C(=C\c2ccc3cc(C)ccc3[n+]2CC)Sc2cc(C)c(C)cc21 do in these assays?
NOD2 RIPK2 PPI: inactive; TLR4-MyD88 BLA: inactive; TLR9-MyD88 block: inactive; CHOP inhibitor: inactive

How did O=C(N/N=C/c1ccc(Cl)c([N+](=O)[O-])c1)c1cc(-c2ccc3c4c(cccc24)CC3)n[nH]1 do in these assays?
NOD2 RIPK2 PPI: inactive; CHOP UPR activ: 43; UPR XBP1 act: inactive; TLR9-MyD88 block: inactive; CHOP inhibitor: 77; CHOP UPR conf: inactive

Results for C=C(C(=O)c1ccccc1)C(C(=C)C(=O)c1ccccc1)c1ccc(OC)cc1 ?
NOD2 RIPK2 PPI: inactive; CHOP UPR activ: 62; UPR XBP1 act: inactive; TLR9-MyD88 block: inactive; CHOP inhibitor: inactive; CHOP UPR conf: 65

What do the screens show for `Cc1cc(=O)[nH]c2c(C)cc(S(=O)(=O)Nc3ccc(O)cc3)cc12`?
NOD2 RIPK2 PPI: inactive; CHOP UPR activ: inactive; UPR XBP1 act: inactive; TLR9-MyD88 block: inactive

How did CCSc1nnc(NC(=O)C2CCCCC2C(=O)O)s1 (configuration not stated) do in these assays?
NOD2 RIPK2 PPI: inactive; CHOP UPR activ: inactive; TLR4-MyD88 BLA: inactive; UPR XBP1 act: inactive; TLR9-MyD88 block: inactive; CHOP inhibitor: inactive

How did CCOC(=O)c1c(NC(=O)c2ccco2)n(C2CCCCC2)c2nc3ccccc3nc12 do in these assays?
NOD2 RIPK2 PPI: inactive; CHOP UPR activ: 40; TLR4-MyD88 BLA: inactive; UPR XBP1 act: inactive; TLR9-MyD88 block: inactive; CHOP inhibitor: inactive; CHOP UPR conf: inactive

What do the screens show for `CCOC(=O)C(CC)(CC)C(=O)/C=C/c1cccc(Br)c1`?
NOD2 RIPK2 PPI: inactive; CHOP UPR activ: 54; TLR4-MyD88 BLA: inactive; UPR XBP1 act: inactive; TLR9-MyD88 block: inactive; CHOP UPR conf: 70

How did Cc1ccc(NC(=O)CCC(=O)N/N=C/c2ccc(O)cc2O)cc1 do in these assays?
NOD2 RIPK2 PPI: inactive; CHOP UPR activ: inactive; UPR XBP1 act: inactive; TLR9-MyD88 block: inactive

How did c1ccc(CNc2nc(-c3ccccn3)nc3ccccc23)cc1 do in these assays?
NOD2 RIPK2 PPI: inactive; CHOP UPR activ: 40; UPR XBP1 act: inactive; TLR9-MyD88 block: inactive; CHOP UPR conf: inactive
